{
  "source": "paper PMC4188730",
  "about": "(European journal of medicinal chemistry, 2014)",
  "key": {"[1]": {"system": "HCT116 colorectal cancer cell line", "experiment": "Cytoproliferation", "assay_type": "cell-based", "details": "for effect on cell growth: HCT116, 96 hours, up to the highest concentration tested, 5 μM; for effect on cytoproliferation at lower concentrations: HCT116, 0.01, 0.1 and 1.0 nM (data not shown)", "procedure,_shortened": "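HCT116 colorectal carcinoma cells seeded at 3×10⁴ cells/well in quadruplicate, attached overnight. Medium then replaced with fresh medium containing test compound; incubated 96 hours at 37 °C, 5% CO₂. CellTiter 96 One Solution MTS reagent added for 1.5 h at 37 °C, absorbance read at 490 nm. Points are mean of two experiments, 4 replicates each, with SEM.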"}, "[2]": {"molecular_target": "T1, recombinant HDAC6 (Homo sapiens, UniProt Q9UBN7)", "T1 sequence (Q9UBN7 1-1215)": "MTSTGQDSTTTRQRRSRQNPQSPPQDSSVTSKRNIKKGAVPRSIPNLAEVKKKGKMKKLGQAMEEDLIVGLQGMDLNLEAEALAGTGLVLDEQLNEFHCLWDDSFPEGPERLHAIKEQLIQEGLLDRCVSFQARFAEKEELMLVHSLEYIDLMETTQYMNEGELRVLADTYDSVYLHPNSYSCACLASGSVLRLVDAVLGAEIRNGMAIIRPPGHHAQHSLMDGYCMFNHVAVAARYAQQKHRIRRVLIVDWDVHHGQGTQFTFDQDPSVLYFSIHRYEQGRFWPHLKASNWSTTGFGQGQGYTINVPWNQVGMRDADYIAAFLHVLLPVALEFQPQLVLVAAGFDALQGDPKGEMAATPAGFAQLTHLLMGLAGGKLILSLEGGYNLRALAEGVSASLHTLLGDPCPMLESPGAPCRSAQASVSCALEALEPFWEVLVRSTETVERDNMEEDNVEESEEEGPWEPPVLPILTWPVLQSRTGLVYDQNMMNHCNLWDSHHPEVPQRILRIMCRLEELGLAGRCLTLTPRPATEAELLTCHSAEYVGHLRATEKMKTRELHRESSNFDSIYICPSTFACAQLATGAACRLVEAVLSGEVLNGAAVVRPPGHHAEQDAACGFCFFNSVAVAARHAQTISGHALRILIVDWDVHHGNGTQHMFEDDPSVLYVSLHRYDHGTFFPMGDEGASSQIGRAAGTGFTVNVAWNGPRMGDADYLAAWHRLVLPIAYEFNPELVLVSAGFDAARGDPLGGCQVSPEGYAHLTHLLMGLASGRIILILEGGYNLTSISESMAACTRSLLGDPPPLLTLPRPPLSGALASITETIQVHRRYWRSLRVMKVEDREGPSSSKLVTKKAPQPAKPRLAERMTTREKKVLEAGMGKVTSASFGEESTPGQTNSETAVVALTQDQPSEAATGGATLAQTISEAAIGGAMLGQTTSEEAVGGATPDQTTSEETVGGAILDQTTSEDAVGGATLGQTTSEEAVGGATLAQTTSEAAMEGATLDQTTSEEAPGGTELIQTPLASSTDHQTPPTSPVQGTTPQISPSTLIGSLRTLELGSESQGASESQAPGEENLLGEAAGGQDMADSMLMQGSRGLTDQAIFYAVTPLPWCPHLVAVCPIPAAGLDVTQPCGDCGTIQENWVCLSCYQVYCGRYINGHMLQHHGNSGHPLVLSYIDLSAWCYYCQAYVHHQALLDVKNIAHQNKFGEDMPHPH", "experiment": "Fluorimetric HDAC activity assay, recombinant HDAC6", "assay_type": "biochemical", "details": "0–5 μM"}, "[3]": {"system": "global H3K9 acetylation in HCT116 cells", "experiment": "Western blot of global histone H3K9 acetylation", "assay_type": "cell-based", "details": "HCT116, 24 hours, 100 nM and 1 μM; for induction of global H3K9 (H3) acetylation: 10 nM; for concentration at which increase of global H3K9 acetylation was observed: tested at 10 nM", "procedure,_shortened": "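HCT116 cells exposed 24 hours to test compound at 10 nM, 100 nM or 1 μM, or to DMSO. Lysed in RIPA buffer (50 mmol/L Tris-HCl, 1% NP-40, 0.25% deoxycholate, 150 mmol/L NaCl, 50 mmol/L NaF). Protein quantified by DC assay, 30 μg/lane run on SDS-PAGE. Blots probed for acetyl-H3 with β-actin loading control, detected by dye-conjugated secondaries on infrared scanner.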"}, "[4]": {"molecular_target": "recombinant HDAC1 (Homo sapiens, UniProt Q13547)", "sequence (Q13547 whole entry)": "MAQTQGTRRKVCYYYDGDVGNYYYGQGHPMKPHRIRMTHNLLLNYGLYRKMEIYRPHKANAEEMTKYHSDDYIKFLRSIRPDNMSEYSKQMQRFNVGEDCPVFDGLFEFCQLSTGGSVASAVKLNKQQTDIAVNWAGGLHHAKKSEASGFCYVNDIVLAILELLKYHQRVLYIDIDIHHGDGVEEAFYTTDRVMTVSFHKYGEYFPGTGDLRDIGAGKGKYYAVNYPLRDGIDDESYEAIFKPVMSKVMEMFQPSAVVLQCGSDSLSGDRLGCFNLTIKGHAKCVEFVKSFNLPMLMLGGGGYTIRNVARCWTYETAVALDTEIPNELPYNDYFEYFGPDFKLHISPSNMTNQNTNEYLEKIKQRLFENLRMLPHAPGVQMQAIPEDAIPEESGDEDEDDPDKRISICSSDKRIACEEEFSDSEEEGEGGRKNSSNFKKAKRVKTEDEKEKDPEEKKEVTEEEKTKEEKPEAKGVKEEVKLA", "experiment": "Fluorimetric HDAC activity assay, recombinant HDAC1", "assay_type": "biochemical", "details": "at 0.1 μM, 1 hour"}, "[5]": {"system": "human cancer cells", "details": "cited from earlier work"}, "[6]": {"system": "HDAC isoforms", "details": "cited from earlier work"}},
  "note": "“Also recorded” adds a separate entry of the source.",
  "data": [
    {"compound": "CCCCCCCC(=O)SCC/C=C/[C@@H]1CC(=O)NCc2nc(cs2)C2=N[C@@](C)(CS2)C(=O)N[C@H](Cc2cccc3ccccc23)C(=O)O1", "note": "[Analogue 16a]", "values": [
      {"measurement": "effect on cell growth", "setting": "[1]", "result": "minimal effect; also recorded: no effect"},
      {"measurement": "HDAC6 specific inhibition (comparison among analogues)", "setting": "[2]", "result": "least amount"},
      {"measurement": "induction of global H3K9 (H3) acetylation", "setting": "[3]", "result": "very little induction; also recorded: no change; also recorded: failed to induce"}
    ]},
    {"compound": "C=CCC1NC(=O)C2(C)CSC(=N2)c2csc(n2)CNC(=O)CC(C=CCCSC(=O)CCCCCCC)OC1=O", "note": "(stereo not shown) [Analogue 16b]", "values": [
      {"measurement": "effect on cytoproliferation at lower concentrations", "setting": "[1]", "result": "No significant effect"},
      {"measurement": "effect on cell growth", "setting": "[1]", "result": "significant effect"},
      {"measurement": "induction of global H3K9 (H3) acetylation", "setting": "[3]", "result": "greatest induction; also recorded: robust induction"},
      {"measurement": "concentration at which increase of global H3K9 acetylation was observed", "setting": "[3]", "result": 100, "unit": "nM"}
    ]},
    {"compound": "CCCCCCCC(=O)SCC/C=C/[C@@H]1CC(=O)NCc2nc(cs2)C2=N[C@@](C)(CS2)C(=O)N[C@@H](C(C)C)C(=O)O1", "note": "[largazole, reference compound]", "values": [
      {"measurement": "GI50", "setting": "[1]; Homo sapiens, HCT-116, 96 h", "result": "< 10", "unit": "nM"},
      {"measurement": "concentration at which increase of global H3K9 acetylation was observed", "setting": "[3]", "result": 10, "unit": "nM"}
    ]},
    {"compound": "CCCCCCCC(=O)SCC/C=C/[C@@H]1CC(=O)NCc2nc(cs2)C2=N[C@@](C)(CS2)C(=O)N[C@@H](Cc2cccc3ccccc23)C(=O)O1", "note": "[Analogue 16c]", "values": [
      {"measurement": "effect on cytoproliferation at lower concentrations", "setting": "[1]", "result": "No significant effect"},
      {"measurement": "effect on cell growth", "setting": "[1]", "result": "significant effect"},
      {"measurement": "inhibition of HDAC1 activity", "setting": "[4]", "result": "about 15%"},
      {"measurement": "induction of global H3K9 (H3) acetylation", "setting": "[3]", "result": "greatest induction; also recorded: robust induction"},
      {"measurement": "concentration at which increase of global H3K9 acetylation was observed", "setting": "[3]", "result": 10, "unit": "nM"}
    ]},
    {"compound": "CCCCCCCC(=O)SCCC=CC1CC(=O)NCc2nc(cs2)C2=NC(C)(CS2)C(=O)NC(Cc2ccc(O)cc2)C(=O)O1", "note": "[L-tyrosine analogue]", "values": [
      {"measurement": "selectivity toward human cancer cells over normal cells", "setting": "[5]", "result": 100, "unit": "fold"}
    ]},
    {"compound": "CCCCCCCC(=O)SCCC=CC1CC(=O)NCc2nc(cs2)C2=NC(C)(CS2)C(=O)NC(C(C)C)C(=O)O1", "note": "(stereo not shown) [C-2 epimer of largazole]", "values": [
      {"measurement": "inhibitory potency against HDAC isoforms", "setting": "[6]", "result": "sub-micromolar"}
    ]},
    {"compound": "CCCCCCCC(=O)SCCC=CC1CC(=O)NCc2nc(cs2)C2=NC(C)(CS2)C(=O)NC(C(C)C)C(=O)O1", "note": "(single isomer, unassigned) [enantiomer of largazole]", "values": [
      {"measurement": "potency in inhibiting HDAC isoforms relative to largazole", "setting": "[6]", "result": "three times less potent"}
    ]},
    {"compound": "CCCCCCCC(=O)SCC/C=C/[C@@H]1CC(=O)NCc2nc(cs2)C2=N[C@](C)(CS2)C(=O)N[C@@H](C(C)C)C(=O)O1", "note": "[Analogue 12]", "values": [
      {"measurement": "effect on cell growth", "setting": "[1]", "result": "minimal effect"},
      {"measurement": "induction of global H3K9 (H3) acetylation", "setting": "[3]", "result": "very little induction; also recorded: slight increase; also recorded: no change; also recorded: slight induction"}
    ]}
  ]
}
